In test [1] the target is T1, glypican-1 binding to Slit protein (Homo sapiens, UniProt O94813, DEL1116-1124).
T1 sequence (O94813 with tags, fused parts or gaps DEL1116-1124): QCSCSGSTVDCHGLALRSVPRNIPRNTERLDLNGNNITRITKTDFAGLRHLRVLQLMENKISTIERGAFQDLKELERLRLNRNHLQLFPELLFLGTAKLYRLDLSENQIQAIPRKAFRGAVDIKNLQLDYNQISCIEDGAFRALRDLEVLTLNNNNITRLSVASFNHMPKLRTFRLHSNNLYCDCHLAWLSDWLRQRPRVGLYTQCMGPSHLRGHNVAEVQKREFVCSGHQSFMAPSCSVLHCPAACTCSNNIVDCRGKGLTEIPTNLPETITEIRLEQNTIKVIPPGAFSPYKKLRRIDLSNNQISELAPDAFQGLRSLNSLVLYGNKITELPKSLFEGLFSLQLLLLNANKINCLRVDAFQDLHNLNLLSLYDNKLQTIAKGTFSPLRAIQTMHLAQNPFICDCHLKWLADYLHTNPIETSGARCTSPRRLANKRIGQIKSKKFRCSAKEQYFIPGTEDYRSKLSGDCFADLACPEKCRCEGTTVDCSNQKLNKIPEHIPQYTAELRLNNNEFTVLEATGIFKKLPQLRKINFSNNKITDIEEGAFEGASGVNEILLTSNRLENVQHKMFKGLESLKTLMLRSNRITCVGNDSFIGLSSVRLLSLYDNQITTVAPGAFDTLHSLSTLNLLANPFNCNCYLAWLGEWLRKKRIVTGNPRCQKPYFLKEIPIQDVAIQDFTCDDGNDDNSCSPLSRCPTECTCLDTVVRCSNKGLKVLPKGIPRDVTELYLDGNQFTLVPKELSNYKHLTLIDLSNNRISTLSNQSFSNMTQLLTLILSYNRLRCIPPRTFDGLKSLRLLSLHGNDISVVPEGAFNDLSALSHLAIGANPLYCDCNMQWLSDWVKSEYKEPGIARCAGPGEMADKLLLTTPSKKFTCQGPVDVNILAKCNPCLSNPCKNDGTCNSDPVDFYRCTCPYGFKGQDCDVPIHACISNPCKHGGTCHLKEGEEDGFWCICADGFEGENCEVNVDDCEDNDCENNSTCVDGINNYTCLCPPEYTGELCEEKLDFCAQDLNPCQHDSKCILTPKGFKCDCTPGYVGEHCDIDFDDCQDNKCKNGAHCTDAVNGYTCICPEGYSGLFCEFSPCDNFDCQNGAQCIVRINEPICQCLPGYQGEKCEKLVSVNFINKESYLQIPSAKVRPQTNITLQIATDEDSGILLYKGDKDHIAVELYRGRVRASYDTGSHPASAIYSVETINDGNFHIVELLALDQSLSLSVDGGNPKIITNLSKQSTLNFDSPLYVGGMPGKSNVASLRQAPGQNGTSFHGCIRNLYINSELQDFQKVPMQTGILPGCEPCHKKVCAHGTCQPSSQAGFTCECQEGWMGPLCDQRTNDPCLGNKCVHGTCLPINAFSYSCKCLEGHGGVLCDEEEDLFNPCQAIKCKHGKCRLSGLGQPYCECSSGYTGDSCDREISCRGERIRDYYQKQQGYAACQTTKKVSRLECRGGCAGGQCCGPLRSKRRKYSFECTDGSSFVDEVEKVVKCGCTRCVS
Nature of the test: ELISA of glypican-1–Fc binding to immobilised human full-length Slit-2. The method, boiled down: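 Wells coated overnight with His-tagged uncleavable full-length human Slit-2 (HEK293-expressed, Ni-agarose purified), 5 μg/well in PBS; blocked 2 h with 10% FBS/TBST. Glycanated glypican-1–Fc (HEK293, DEAE then protein A) added at 1 μg/mL in PBS, 18 h, room temperature. Detection: biotinylated anti-human Fc, HRP-streptavidin, o-phenylenediamine, 450 nm. Non-specific binding from BSA-coated wells; bound amount read from glypican-1–Fc standard curve; replicates.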
(In an ELISA, binding on a coated surface is turned into a signal by an enzyme label.)

The conditions of test [2]: in whole blood; cited from earlier work.

In general, inhibition refers to the percentage by which the read-out fell short of the control.

Regarding `CO[C@H]1O[C@H](COS(=O)(=O)O)[C@@H](O[C@@H]2O[C@@H](C(=O)O)[C@@H](O[C@H]3O[C@H](COS(=O)(=O)O)[C@@H](O[C@@H]4O[C@H](C(=O)O)[C@@H](O[C@H]5O[C@H](COS(=O)(=O)O)[C@@H](O)[C@H](O)[C@H]5NS(=O)(=O)O)[C@H](O)[C@H]4O)[C@H](OS(=O)(=O)O)[C@H]3NS(=O)(=O)O)[C@H](O)[C@H]2OS(=O)(=O)O)[C@H](O)[C@H]1NS(=O)(=O)O` [fondaparinux], the “inhibition of glypican–Slit binding (in words)” value in test [1] (at concentrations up to 50 μmol/L) is “completely inactive”. As for `Cc1ccc(C(=O)Nc2ccc(S(=O)(=O)O)c3cc(S(=O)(=O)O)cc(S(=O)(=O)O)c23)cc1NC(=O)c1cccc(NC(=O)Nc2cccc(C(=O)Nc3cc(C(=O)Nc4ccc(S(=O)(=O)O)c5cc(S(=O)(=O)O)cc(S(=O)(=O)O)c45)ccc3C)c2)c1` [suramin], the inhibition at 5 µM in test [1] (read-out: inhibition of glypican binding to Slit) worked out at 53%. Take `O=S(=O)(O)c1cc2c(O)c(c1)Cc1cc(S(=O)(=O)O)cc(c1O)Cc1cc(S(=O)(=O)O)cc(c1O)Cc1cc(S(=O)(=O)O)cc(c1O)Cc1cc(S(=O)(=O)O)cc(c1O)Cc1cc(S(=O)(=O)O)cc(c1O)Cc1cc(S(=O)(=O)O)cc(c1O)Cc1cc(S(=O)(=O)O)cc(c1O)C2` [GL-522-Y-1, cyclic octaphenol-octasulphonic acid]: in test [2], the anticoagulant activity entry is given as “no significant anticoagulant activity”. Further, the figures for the “inhibition of glypican binding to Slit” value in test [1] (at 5 μmol/L) and in test [1] (at 50 μmol/L) were 61% and 67%, respectively.

The record behind these values is article PMC4576835 (Clinical and experimental pharmacology & physiology, 2009).
